Reference: ChEMBL document CHEMBL1132335, “Discovery and synthesis of (S)-3-[2-(3,4-dimethoxyphenyl)ethoxy]-2- (4,6-dimethylpyrimidin-2-yloxy)-3,3-diphenylpropionic acid (LU 302872), a novel orally active mixed ET(A)/ET(B) receptor antagonist” (J Med Chem, 1999)

Experiments:
[1] = target: T1, Endothelin receptor, ET-A/ET-B (Homo sapiens) (UniProt P24530+P25101); assay: Selectivity for Endothelin A receptor compared to Endothelin B receptor.; format: protein assay
[2] = target: T2, Endothelin receptor type B (Homo sapiens, UniProt P24530); assay: Inhibition of [125I]ET-3 (ETB assay) binding to human cloned Endothelin B receptor in CHO cells; format: cell-based
T2 sequence (P24530 whole entry): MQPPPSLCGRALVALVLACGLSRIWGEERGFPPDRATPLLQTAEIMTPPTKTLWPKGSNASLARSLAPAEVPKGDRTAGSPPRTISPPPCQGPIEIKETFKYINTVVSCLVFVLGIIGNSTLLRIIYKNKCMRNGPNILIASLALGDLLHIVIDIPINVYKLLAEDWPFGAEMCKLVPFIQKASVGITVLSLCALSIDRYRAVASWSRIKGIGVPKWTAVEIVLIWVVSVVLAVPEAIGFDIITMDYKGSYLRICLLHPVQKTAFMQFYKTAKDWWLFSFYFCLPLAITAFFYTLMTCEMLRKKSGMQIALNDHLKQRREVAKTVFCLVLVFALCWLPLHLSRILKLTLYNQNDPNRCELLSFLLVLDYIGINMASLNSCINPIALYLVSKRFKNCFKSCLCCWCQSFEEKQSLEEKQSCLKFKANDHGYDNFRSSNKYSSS
Summary of the method: (§1)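 CHO cells stably expressing human ETA or ETB receptor; 10–50 µg membrane protein incubated 30 min at 25 °C in 50 mM Tris-HCl pH 7.4, 5 mM MnCl2, 40 µg/mL bacitracin, 0.2% BSA, with 25 pM [125I]ET-1 (ETA) or 25 pM [125I]ET-3 (ETB). Nonspecific binding with 0.1 µM ET-1; filtration, scintillation counting. Triplicate, repeated at least once; Ki by Cheng–Prusoff or nonlinear regression, ±SE.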

[3] = target: T3, Endothelin-1 receptor (Homo sapiens, UniProt P25101); assay: Inhibition of [125I]-ET-1 (ETA assay) binding to human cloned Endothelin A receptor in CHO cells; format: cell-based; summary of the method: as §1
T3 sequence (P25101 whole entry): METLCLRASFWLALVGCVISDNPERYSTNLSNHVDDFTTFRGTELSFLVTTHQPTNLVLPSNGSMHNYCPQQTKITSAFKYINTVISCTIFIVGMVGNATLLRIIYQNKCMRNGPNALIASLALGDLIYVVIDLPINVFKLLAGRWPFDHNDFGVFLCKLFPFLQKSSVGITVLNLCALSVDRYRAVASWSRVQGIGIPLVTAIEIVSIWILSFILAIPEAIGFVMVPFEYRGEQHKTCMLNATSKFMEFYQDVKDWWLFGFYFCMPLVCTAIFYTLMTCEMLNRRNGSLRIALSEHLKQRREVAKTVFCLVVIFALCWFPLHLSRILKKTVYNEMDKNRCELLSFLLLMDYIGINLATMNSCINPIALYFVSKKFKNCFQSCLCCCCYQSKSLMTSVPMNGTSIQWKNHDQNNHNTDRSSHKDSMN

[4] = target: T4, Endothelin receptor (Rattus norvegicus) (UniProt P26684+P21451); conditions: Blood, 10 mg/kg
[5] = target: T4, Endothelin receptor (Rattus norvegicus); conditions: Blood, 10 mg/kg; remark: listed apart in the source
[6] = target: T1, Endothelin receptor, ET-A/ET-B (Homo sapiens); conditions: Rattus norvegicus; 30 mg/kg
[7] = target: T1, Endothelin receptor, ET-A/ET-B (Homo sapiens); conditions: Rattus norvegicus; 10 mg/kg
[8] = tested on: Rattus norvegicus; assay: Inhibition of big ET-induced blood pressure increase in drug treated rats with 10 mg/Kg of compound given perorally was reported as (AUD 30 min) in mmHg(min); format: functional
Summary of the method: (§2)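 Male Sprague–Dawley rats dosed 10 mg/kg p.o.; urethane anesthesia (1.6 g/kg i.p.), tracheotomy 90 min later, carotid artery cannulated for blood pressure, jugular vein for agonist. Big ET-1 20 µg/kg i.v. at 120 min post-dose; pressure recorded over 30 min as area under the data (AUD30min), compared with control; mean ± SEM.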

[9] = tested on: Rattus norvegicus; assay: Percent reduction of big ET-induced blood pressure increase in drug treated rats with LU 135252 and 10 mg/Kg of compound given perorally was reported as (AUD 30 min) in mmHg(min); format: functional; summary of the method: as §2
[10] = tested on: Rattus norvegicus; assay: Inhibition of big ET-induced blood pressure increase in drug treated rats with LU 135252 and 10 mg/Kg of compound given perorally was reported as (AUD 30 min) in mmHg(min); format: functional; summary of the method: as §2
[11] = target: T1, Endothelin receptor, ET-A/ET-B (Homo sapiens); assay: Compound was tested for inhibition of big ET-induced bronchospasm in drug treated guinea pigs with LU 135252 and balanced ETA/B receptor antagonists at 10 mg/kg oral dose was reported as (AUD 30 min) in mL(min); conditions: Cavia porcellus
[12] = target: T1, Endothelin receptor, ET-A/ET-B (Homo sapiens); assay: Compound was tested for %inhibition of big ET-induced bronchospasm in guinea pigs with LU 135252 and balanced ETA/B receptor antagonists at 10 mg/kg oral dose was reported as (AUD 30 min) in mL(min); conditions: Cavia porcellus

T4 sequence (P21451 whole entry, looked up): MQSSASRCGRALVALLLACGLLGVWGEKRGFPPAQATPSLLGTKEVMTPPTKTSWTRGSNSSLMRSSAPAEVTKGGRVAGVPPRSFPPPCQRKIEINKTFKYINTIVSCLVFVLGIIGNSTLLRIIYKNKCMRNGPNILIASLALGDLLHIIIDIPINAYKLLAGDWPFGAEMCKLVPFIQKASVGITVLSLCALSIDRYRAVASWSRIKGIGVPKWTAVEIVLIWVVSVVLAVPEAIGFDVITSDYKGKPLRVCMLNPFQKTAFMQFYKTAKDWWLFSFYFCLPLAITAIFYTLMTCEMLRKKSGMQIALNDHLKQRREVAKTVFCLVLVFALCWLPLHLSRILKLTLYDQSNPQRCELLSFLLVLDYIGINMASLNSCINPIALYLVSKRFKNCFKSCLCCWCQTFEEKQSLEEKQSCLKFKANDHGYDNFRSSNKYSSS
T4 sequence (P26684 whole entry, looked up): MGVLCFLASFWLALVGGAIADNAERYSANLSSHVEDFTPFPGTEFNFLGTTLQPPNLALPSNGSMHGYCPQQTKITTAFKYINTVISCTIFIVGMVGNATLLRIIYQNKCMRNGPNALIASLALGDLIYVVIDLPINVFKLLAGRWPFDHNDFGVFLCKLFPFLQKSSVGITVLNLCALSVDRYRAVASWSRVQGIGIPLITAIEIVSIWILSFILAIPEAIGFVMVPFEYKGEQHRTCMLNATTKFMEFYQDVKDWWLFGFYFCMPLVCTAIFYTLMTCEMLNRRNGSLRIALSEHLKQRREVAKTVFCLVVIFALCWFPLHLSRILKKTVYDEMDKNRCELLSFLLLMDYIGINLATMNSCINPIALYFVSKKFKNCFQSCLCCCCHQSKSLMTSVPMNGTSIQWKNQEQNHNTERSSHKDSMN

`Cc1cc(C)nc(OC(C(=O)O)C(OCCc2ccccc2)(c2ccccc2)c2ccccc2)n1` (stereo not drawn) was tested, and the Ratio [1] was 9.2, the Ki [2] was 0.23 µM and the Ki [3] was 0.025 µM.

Molecule `COc1ccccc1Oc1c(NS(=O)(=O)c2ccc(C(C)(C)C)cc2)nc(-c2ncccn2)nc1OCCO` has a BP increase [4] of 1400 AUD30min and a BP increase [5] of 7%.

`COc1cc(OC)nc(O[C@H](C(=O)O)C(OC)(c2ccccc2)c2ccccc2)n1` [DARUSENTAN] gave a Reduction in respiratory volume [6] of 172 mL, a Reduction in respiratory volume [7] of 19 mL and a BP increase [8] of 636 mmHg.

For `CCc1ccc(C(OCCc2ccc(OC)cc2)(c2ccc(CC)cc2)C(Oc2nc(C)cc(OC)n2)C(=O)O)cc1` (stereo not drawn), the Ratio [1] was 1, the Ki [2] was 0.16 µM and the Ki [3] was 0.155 µM.

`COc1ccc(CCOC(c2ccc(C)cc2)(c2ccc(C)cc2)C(Oc2nc(OC)c3c(n2)OCC3)C(=O)O)cc1` (stereo not drawn) was tested, and the Ratio [1] was 0.7, the Ki [2] was 0.0712 µM and the Ki [3] was 0.105 µM.

In the case of `CCOc1ccc(CCOC(c2ccccc2)(c2ccccc2)C(Oc2nc(C)cc(C)n2)C(=O)O)cc1OC` (stereo not drawn), the Ratio [1] is reported as 8, the BP increase [9] is reported as 68% and the BP increase [10] is reported as 475 mmHg. It also gave a Ki [2] of 0.0251 µM and a Ki [3] of 0.00313 µM.

In the case of `Cc1ccc(CCCOC(c2ccccc2)(c2ccccc2)C(Oc2nc(C)cc(C)n2)C(=O)O)cc1` (stereo not drawn), the Ki [2] is reported as 0.17 µM and the Ki [3] is reported as 0.023 µM.

For `COc1ccc(CCOC(c2ccccc2)(c2ccccc2)C(Oc2nc(C)cc(C)n2)C(=O)O)cc1OC` (stereo not drawn), the Ratio [1] was 2, the BP increase [9] was 58% and the BP increase [10] was 641 mmHg. It also gave a Reduction in respiratory volume [11] of 71 mL and a Reduction in respiratory volume [12] of 67%.

In the case of `Cc1cc(C)nc(OC(C(=O)O)C(OCCc2ccc(C(=O)O)cc2)(c2ccccc2)c2ccccc2)n1` (stereo not drawn), the Ratio [1] is reported as 77, the Ki [2] is reported as 0.115 µM and the Ki [3] is reported as 0.0015 µM.

Work on `COc1cc(/C=C/COC(c2ccccc2)(c2ccccc2)C(Oc2nc(C)cc(C)n2)C(=O)O)cc(OC)c1OC` (stereo not drawn) yielded a Ratio [1] of 0.4, a Ki [2] of 0.02 µM and a Ki [3] of 0.048 µM.

For `Cc1ccc(CCOC(c2ccccc2)(c2ccccc2)C(Oc2nc(C)cc(C)n2)C(=O)O)cc1` (stereo not drawn), the Ki [2] was 0.055 µM and the Ki [3] was 0.0325 µM.

`Cc1cc(C)nc(OC(C(=O)O)C(OCCc2ccc(O)cc2)(c2ccccc2)c2ccccc2)n1` (stereo not drawn) gave a Ratio [1] of 4.7, a Ki [2] of 0.0162 µM and a Ki [3] of 0.00348 µM.

For `COc1ccc(CCOC(c2ccccc2)(c2ccccc2)C(Oc2nc(C)cc(OC)n2)C(=O)O)cc1` (stereo not drawn), the Ratio [1] was 11.8 and the Ki [3] was 0.00195 µM.

For `COc1cc(CCOC(c2ccccc2)(c2ccccc2)C(Oc2nc(C)cc(C)n2)C(=O)O)cc(OC)c1OC` (stereo not drawn), the Ratio [1] was 2.3, the BP increase [9] was 25% and the BP increase [10] was 1123 mmHg. For the same molecule, the Ki [2] was 0.00321 µM and the Ki [3] was 0.00138 µM.

`COc1cc(C)nc(OC(C(=O)O)C(OCCc2ccc(OC)c(OC)c2)(c2ccc(Cl)cc2)c2ccc(Cl)cc2)n1` (stereo not drawn) was tested, and the Ratio [1] was 0.6.

For `COc1cc(CCOC(c2ccccc2)(c2ccccc2)C(Oc2nc(C)cc(C)n2)C(=O)O)ccc1OCC(=O)O` (stereo not drawn), the Ratio [1] was 12, the BP increase [9] was 14% and the BP increase [10] was 1294 mmHg. It also gave a Ki [2] of 0.024 µM and a Ki [3] of 0.00192 µM.

In the case of `COc1ccc(CCOC(c2ccccc2)(c2ccccc2)C(Oc2nc(C)cc(C)n2)C(=O)O)cc1` (stereo not drawn), the Ratio [1] is reported as 4, the BP increase [9] is reported as 33% and the BP increase [10] is reported as 976 mmHg. The Ki [2] was 0.0242 µM.

Work on `COc1ccc(CCOC(c2ccc(Cl)cc2)(c2ccc(Cl)cc2)C(Oc2nc3c(c(OC)n2)CCC3)C(=O)O)cc1OC` (stereo not drawn) yielded a Ratio [1] of 0.7, a Ki [2] of 0.215 µM and a Ki [3] of 0.29 µM.

Molecule `COc1cc(C)nc(OC(C(=O)O)C(OCCc2ccc(OC)c(OC)c2)(c2ccccc2)c2ccccc2)n1` (stereo not drawn) has a Ratio [1] of 6.2, a Ki [2] of 0.0147 µM and a Ki [3] of 0.00237 µM.

Work on `COc1ccc(CCOC(c2ccccc2)(c2ccccc2)[C@H](Oc2nc(C)cc(C)n2)C(=O)O)cc1OC` [FELOPRENTAN] yielded a Ratio [1] of 2.2, a BP increase [9] of 61% and a BP increase [10] of 583 mmHg. It also gave a Reduction in respiratory volume [11] of 46 mL, a Ki [2] of 0.00475 µM and a Ki [3] of 0.00215 µM. The Reduction in respiratory volume [12] was 79%.

For `Cc1ccc(/C=C/COC(c2ccccc2)(c2ccccc2)C(Oc2nc(C)cc(C)n2)C(=O)O)cc1` (stereo not drawn), the Ki [2] was 0.32 µM and the Ki [3] was 0.032 µM.

Work on `Cc1cc(C)nc(OC(C(=O)O)C(OCCc2ccc(Cl)cc2)(c2ccccc2)c2ccccc2)n1` (stereo not drawn) yielded a Ratio [1] of 4.7 and a Ki [2] of 0.0941 µM.

Molecule `COc1ccc(COC(c2ccccc2)(c2ccccc2)C(Oc2nc(C)cc(C)n2)C(=O)O)cc1OC` (stereo not drawn) has a Ratio [1] of 31, a Ki [2] of 0.063 µM and a Ki [3] of 0.002 µM.

For `COc1ccc(OC(c2ccccc2)(c2ccccc2)C(Oc2nc(C)cc(C)n2)C(=O)O)cc1OC` (stereo not drawn), the Ratio [1] was 125, the Ki [2] was 0.06 µM and the Ki [3] was 0.00048 µM.

With `CCc1ccc(C(OCCc2ccc(OC)cc2)(c2ccc(CC)cc2)C(Oc2nc(C)cc(C)n2)C(=O)O)cc1` (stereo not drawn) the Ratio [1] was 0.8, the Ki [2] was 0.195 µM and the Ki [3] was 0.25 µM.

Work on `CCc1ccc(C(OCCc2ccc(OC)c(OC)c2)(c2ccc(CC)cc2)C(Oc2nc(C)cc(OC)n2)C(=O)O)cc1` (stereo not drawn) yielded a Ratio [1] of 1, a Ki [2] of 0.04 µM and a Ki [3] of 0.0393 µM.
